Consider 69 compounds from ChEMBL document CHEMBL1128446, “Pyrazinoic acid esters with broad spectrum in vitro antimycobacterial activity” (1995).

Converted amounts (≈) assume the structure as drawn.

Assay type in all cases: functional
Assay [1] has as its system Mycobacterium tuberculosis. Kind of assay: Minimum Inhibitory Concentration for PZA resistant forms against Mycobacterium tuberculosis ATCC 35828. The gist of the method:
(§1)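 Broth macrodilution in tubes of modified Middlebrook 7H10 broth (agar and malachite green omitted) with 10% OADC and 0.05% Tween 80 at pH 5.8. Cultures were grown 3 days at 37 °C on a rotary shaker, then diluted with 7H10 broth to 1 Klett unit/mL. Stocks were made in water or DMSO and filter-sterilised; 2-fold serial dilutions were tested. Tubes shaken 7–10 days at 37 °C, with a drug-free control. MIC = lowest concentration (μg/mL) with no visible turbidity.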

The test system of assay [2] is Mycobacterium tuberculosis. Kind of assay: Minimum Inhibitory Concentration against Mycobacterium tuberculosis ATCC 35828 PZA resistant form. The gist of the method:
as §1

In assay [3] the test system is Mycobacterium tuberculosis. Kind of assay: Minimum Inhibitory Concentration against Mycobacterium tuberculosis ATCC 35828 for PZA resistant form. The gist of the method: as §1

Regarding `CCCCCCCC(OC(=O)c1cnc(Cl)cn1)C(C)(C)C` (centres undefined), the lowest concentration to inhibit growth in assay [1] (MIC) was 2 µg/mL (≈ 6.12 µM).
In the case of `CCCCCCC(C)OC(=O)c1cnc(Cl)cn1` (centres undefined), the MIC in assay [2] turned out to be 0.5 µg/mL (≈ 1.85 µM).
Regarding `COC(=O)c1cnc(F)cn1`, the lowest concentration to inhibit growth in assay [1] (MIC) was 8 µg/mL (≈ 51.2 µM).
`NC(=O)c1cnccn1` [PYRAZINAMIDE]: the minimal inhibitory concentration (MIC) in assay [2] amounted to 2050 µg/mL (≈ 16600 µM).
On the same count and under the same terms, the value for `CCCCCCCCCOC(=O)c1cnc(Cl)cn1` was below 0.03 µg/mL; that for `O=C(OCc1ccccc1)c1cnccn1` was 2 µg/mL (≈ 9.34 µM); that for `CC(C)(C)OC(=O)c1cnc(Cl)cn1` was 0.5 µg/mL (≈ 2.33 µM).
Turning to `CCCCCCCOC(=O)c1cnc(C)cn1`, in assay [1], the minimum inhibitory concentration (MIC) was 1 µg/mL (≈ 4.23 µM).
As for `Cc1cc(C(C)(C)C)c(OC(=O)c2cnccn2)c(C(C)(C)C)c1`, in assay [2], the lowest concentration to inhibit growth (MIC) was 128 µg/mL (≈ 392 µM).
`CCCCC(OC(=O)c1cnc(Cl)cn1)c1ccccc1` (centres undefined): in assay [1], it took 8 µg/mL (≈ 26.2 µM) to inhibit growth (MIC).
For the compound `CCCCCCCCCCOC(=O)c1cnc(Cl)cn1`, it took 0.5 µg/mL (≈ 1.67 µM) to inhibit growth in assay [2] (MIC).
On to `CC(C)COC(=O)c1cnccn1`, for which the minimum inhibitory concentration (MIC) in assay [2] worked out at 64 µg/mL (≈ 355 µM).
Take `CCCCCCC(C)(CCCCCC)OC(=O)c1cnc(Cl)cn1`: in assay [1], inhibition of growth (MIC) required 0.5 µg/mL (≈ 1.41 µM).
Regarding `O=C(Oc1cccc2ccccc12)c1cnccn1`, the MIC in assay [2] worked out at 8 µg/mL (≈ 32 µM).
With `CCCCCCCCCCOC(=O)c1cnccn1`, in assay [2], the MIC is 0.25 µg/mL (≈ 0.946 µM).
On the same count and under the same terms, the figure for `O=C(Oc1ccc(F)cc1)c1cnccn1` is 16 µg/mL (≈ 73.3 µM).
Turning to `CCCCCC(CC)OC(=O)c1cnc(Cl)cn1` (centres undefined), in assay [3], the MIC is 1 µg/mL (≈ 3.69 µM).
In the case of `CCCCCCC(C)(C)OC(=O)c1cnc(Cl)cn1`, 0.25 µg/mL (≈ 0.878 µM) was the least that counted as inhibitory in assay [1] (MIC).
In assay [1], `CCCCCCCC(OC(=O)c1cnc(Cl)cn1)C(C)C` (centres undefined) registered an MIC of 2 µg/mL (≈ 6.39 µM).
Regarding `CCCCCCCCCCCCCCCOC(=O)c1cnccn1`, it took 1 µg/mL (≈ 2.99 µM) to inhibit growth in assay [2] (MIC).
On the same count and under the same terms, the value for `CCCCCC(CC)OC(=O)c1cnc(C)cn1` (centres undefined) was 1 µg/mL (≈ 3.99 µM).
Consider `CCCCCCCC(C)(CCCC)OC(=O)c1cnc(Cl)cn1` (centres undefined), for which, in assay [1], the lowest concentration to inhibit growth (MIC) was 16 µg/mL (≈ 46.9 µM).
In turn, `CCCCCCCOC(=O)c1cnc(Cl)cn1` returned an MIC in assay [2] below 0.03 µg/mL.
Take `CCCCCCC(C)(CCCC)OC(=O)c1cnc(Cl)cn1` (centres undefined): in assay [1], 16 µg/mL (≈ 48.9 µM) was the least that counted as inhibitory (MIC).
`COC(=O)c1cnc(Cl)cn1` gave a minimum inhibitory concentration (MIC) in assay [2] of 16 µg/mL (≈ 92.7 µM).
With `Cc1ccc(C(C)OC(=O)c2cnc(Cl)cn2)cc1` (centres undefined), the lowest concentration to inhibit growth in assay [1] (MIC) was 2 µg/mL (≈ 7.23 µM).
As for `CCCCCCCCOC(=O)c1cnc(Cl)cn1`, the MIC in assay [2] is below 0.03 µg/mL.
On the same count and under the same terms, the figure for `CCCCCCCCCCCOC(=O)c1cnc(Cl)cn1` is 0.5 µg/mL (≈ 1.6 µM).
In turn, `CCCCCCOC(=O)c1cnc(F)cn1` had an MIC in assay [1] of 8 µg/mL (≈ 35.4 µM).
In assay [1], `CCCCCCCC(C)(CCCCC)OC(=O)c1cnc(Cl)cn1` (centres undefined) registered an MIC of 8 µg/mL (≈ 22.5 µM).
Turning to `CCCCCCCCC(C)OC(=O)c1cnc(Cl)cn1` (centres undefined), in assay [2], the MIC is below 0.03 µg/mL.
On to `O=C(O)c1cnc(Cl)cn1`, for which the MIC in assay [2] is 64 µg/mL (≈ 404 µM).
For the compound `CCCCCCCCCCC(OC(=O)c1cnc(Cl)cn1)C(C)(C)C` (centres undefined), inhibition of growth in assay [1] (MIC) required 16 µg/mL (≈ 43.4 µM).
In turn, `CC(C)(OC(=O)c1cnc(Cl)cn1)c1ccccc1` returned an MIC in assay [1] above 16 µg/mL.
In assay [2], `CCCCCC(C)OC(=O)c1cnc(Cl)cn1` (centres undefined) had an MIC of 0.06 µg/mL (≈ 0.234 µM).
Compound `O=C(O)c1cnccn1` [PYRAZINOIC ACID] gave an MIC in assay [2] of 32 µg/mL (≈ 258 µM).
The compound `CCC(C)(CC)OC(=O)c1cnc(Cl)cn1` had an MIC in assay [1] of 4 µg/mL (≈ 16.5 µM).
On the same count and under the same terms, the value for `CCCCCCCCC(CC)OC(=O)c1cnc(Cl)cn1` (centres undefined) was 0.25 µg/mL (≈ 0.799 µM); that for `CCCOC(=O)c1cnc(C)cn1` was 1 µg/mL (≈ 5.55 µM).
Compound `CCCCCCCC(C)OC(=O)c1cnc(Cl)cn1` (centres undefined) displayed an MIC in assay [2] of 2 µg/mL (≈ 7.02 µM).
`C=CCOC(=O)c1cnc(Cl)cn1` displayed an MIC in assay [2] of 2 µg/mL (≈ 10.1 µM).
Same read-out and setting: the figure for `COC(=O)c1cnccn1` is 64 µg/mL (≈ 463 µM).
Regarding `CCCCCC(C)(CCCC)OC(=O)c1cnc(Cl)cn1` (centres undefined), inhibition of growth in assay [1] (MIC) required 16 µg/mL (≈ 51.1 µM).
Compound `CC(C)COC(=O)c1cnc(Cl)cn1` returned an MIC in assay [2] of 2 µg/mL (≈ 9.32 µM).
Regarding `CCCCCCCCCCOC(=O)c1cnc(F)cn1`, it took 4 µg/mL (≈ 14.2 µM) to inhibit growth in assay [1] (MIC).
For the compound `Cc1cnc(C(=O)O)cn1`, in assay [2], the minimal inhibitory concentration (MIC) was above 64 µg/mL.
Regarding `COC(=O)c1cnc(C)cn1`, the MIC in assay [1] is above 16 µg/mL.
In assay [2], `CCCCCCCCCC(C)OC(=O)c1cnc(Cl)cn1` (centres undefined) displayed a minimum inhibitory concentration (MIC) of 1 µg/mL (≈ 3.2 µM).
`CCCCCCCCC(C)(CCCC)OC(=O)c1cnc(Cl)cn1` (centres undefined): the MIC in assay [1] stood at 8 µg/mL (≈ 22.5 µM).
For `O=C(OCCc1ccccc1)c1cnc(Cl)cn1`, the MIC in assay [1] is 4 µg/mL (≈ 15.2 µM).
On the same count and under the same terms, the value for `CC(OC(=O)c1cnc(Cl)cn1)c1ccc(Br)cc1` (centres undefined) was 16 µg/mL (≈ 46.8 µM).
In turn, `CCCCCCCCCOC(=O)c1cnc(C)cn1` yielded an MIC in assay [1] of 2 µg/mL (≈ 7.57 µM).
The compound `O=C(OCc1ccccc1)c1cnc(Cl)cn1` gave an MIC in assay [2] of 1 µg/mL (≈ 4.02 µM).
Consider `CCCCCCCCCC(C)(C)OC(=O)c1cnc(Cl)cn1`, for which, in assay [1], the MIC is 16 µg/mL (≈ 48.9 µM).
In turn, `CCOC(=O)c1cnc(Cl)cn1` yielded an MIC in assay [2] above 16 µg/mL.
Take `CC(C)(C)C(OC(=O)c1cnc(Cl)cn1)c1ccccc1` (centres undefined): 16 µg/mL (≈ 52.5 µM) was the least that counted as inhibitory in assay [1] (MIC).
Same read-out and setting: the value for `CCCCCC(C)(CCCCC)OC(=O)c1cnc(Cl)cn1` was 16 µg/mL (≈ 48.9 µM).
Regarding `CCCCCCCCCCCC(C)OC(=O)c1cnc(Cl)cn1` (centres undefined), 0.5 µg/mL (≈ 1.47 µM) was the least that counted as inhibitory in assay [2] (MIC).
Turning to `CCCCCOC(=O)c1cnc(Cl)cn1`, the MIC in assay [2] is 0.12 µg/mL (≈ 0.525 µM).
Still for that read-out and setting: the value for `CCCOC(=O)c1cnc(Cl)cn1` was 0.25 µg/mL (≈ 1.25 µM).
`CCCCCCC(C)(CCCCC)OC(=O)c1cnc(Cl)cn1` (centres undefined) registered an MIC in assay [1] of 16 µg/mL (≈ 46.9 µM).
`O=C(Oc1c(Br)cc(Br)cc1Br)c1cnccn1`: the MIC in assay [2] came to 32 µg/mL (≈ 73.2 µM).
For `CCCCOC(=O)c1cnc(Cl)cn1`, the minimal inhibitory concentration (MIC) in assay [2] was 0.5 µg/mL (≈ 2.33 µM).
The compound `O=C(OCc1ccc(Br)cc1)c1cnc(Cl)cn1` displayed a minimal inhibitory concentration (MIC) in assay [1] above 16 µg/mL.
Consider `CCCCCCOC(=O)c1cnc(Cl)cn1`, for which the MIC in assay [2] was determined as 0.5 µg/mL (≈ 2.06 µM).
`O=C(OC(c1ccccc1)c1ccccc1)c1cnc(Cl)cn1` yielded an MIC in assay [1] of 16 µg/mL (≈ 49.3 µM).
On the same count and under the same terms, the figure for `O=C(OCCc1ccc(Cl)cc1)c1cnc(Cl)cn1` is 32 µg/mL (≈ 108 µM).
As to `CCCCCCC(C)OC(=O)c1cnc(F)cn1` (centres undefined), the MIC in assay [1] came out at 4 µg/mL (≈ 15.7 µM).
Still for that read-out and setting: the value for `CCCCCCCCC(C)(C)OC(=O)c1cnc(Cl)cn1` was 0.25 µg/mL (≈ 0.799 µM).

A word on the MIC: it is the lowest concentration that inhibits growth of the organism. Low readings indicate greater potency, high ones weaker potency.
